# Only some compounds are listed: those with a hit (about 4.2% of all), similar ones and a draw of the others.
# GAA850 FXN act – activators of GAA850 frataxin (FXN) promoter | AID 540364 | HEK293 lucGAA850 FXN promoter luciferase reporter, 24 h; percent of 10 µM SAHA response | actives 0.56% (n = 360,000) | activation, % at 6 µM;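 active = activation above the average of all compounds screened plus 3 SD, cutoff fixed separately per campaign, cut at about 7.5% in these data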;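 also: 0% = DMSO wells and 100% = 10 µM SAHA wells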
# Fh CTSL1 inh – cathepsin L1 inhibition, PFM18AAP counter-screen; recombinant F. hepatica cathepsin L1, Z-Leu-Arg-MCA fluorescence; inhibition, % at 5.96 µM; actives 0.49% (n = 300,000); AID 1906;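 active = inhibition above the mean of all tested compounds plus 3 SD, set per screening campaign, cut at about 17% in these data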;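 also: 0% = plate median of test compound wells and 100% = 1 µM Z-Phe-Ala-diazomethylketone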
# SENP1 FRET inh – blocks the human SENP1 SUMO protease catalytic domain. Q9P0U3. recombinant SENP1 catalytic domain, CyPet-SUMO1-YPet FRET cleavage. inhibition, % at 10 µM. actives 0.21% (n = 360,000);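 active = inhibition at least 30% at 10 µM, raw YFP signal under a set limit, fluorescence ratio 0.5 to 1.5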;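 also: 0% = enzyme with DMSO and 100% = no enzyme wells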
#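 Compound: 10 µM single point, 0.5% DMSO; Test system: hSENP1 catalytic domain, recombinant; Timing: 50 min reaction at room temperature; Technique: FRET, CFP and YFP emission; Control set: no-enzyme wells low, DMSO-plus-enzyme wells high control.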
# HDAC3 inh – inhibitors of human histone deacetylase 3 | O15379 | recombinant HDAC3, fluorogenic peptide/trypsin coupled, fluorescence | inhibition, % at 8.3 µM | actives 0.15% (n = 320,000) | AID 2718; in the data active = inhibition above about 26%, passing the limit was not always enough
# Target sequence (O15379 whole entry, looked up): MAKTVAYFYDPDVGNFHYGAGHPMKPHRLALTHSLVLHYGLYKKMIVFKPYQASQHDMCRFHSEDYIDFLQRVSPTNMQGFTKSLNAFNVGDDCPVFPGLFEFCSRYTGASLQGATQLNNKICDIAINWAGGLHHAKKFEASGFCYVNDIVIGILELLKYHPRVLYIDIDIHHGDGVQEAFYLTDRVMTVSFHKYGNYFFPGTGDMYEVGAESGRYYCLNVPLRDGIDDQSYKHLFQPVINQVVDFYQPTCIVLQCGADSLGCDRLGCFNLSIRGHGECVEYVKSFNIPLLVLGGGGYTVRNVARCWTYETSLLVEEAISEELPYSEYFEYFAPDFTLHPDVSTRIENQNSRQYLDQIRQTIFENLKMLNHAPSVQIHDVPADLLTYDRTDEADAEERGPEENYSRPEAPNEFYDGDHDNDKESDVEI
# PfM18AAP inh – PfM18AAP enzyme inhibition. actives 1.2% (n = 290,000). recombinant PfM18AAP, H-Glu-NHMec fluorogenic cleavage. inhibition, % at 7.35 µM. AID 1822;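 active = inhibition above the campaign mean inhibition over all tested compounds plus 3 SD, cut at about 28% in these data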;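 also: 0% = plate median of test compound wells and 100% = 2 mM ZnCl2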
# AHR activator – activators of human aryl hydrocarbon receptor | AHR-responsive luciferase reporter cells, luminescence | activation, % at 5 µM | actives 2.5% (n = 320,000); in the data active = activation above about 47%;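 also: 0% = vehicle wells and 100% = reference agonist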
# The depositor's hits bear a star; . = no result shown.
SMILES,GAA850 FXN act,Fh CTSL1 inh,SENP1 FRET inh,HDAC3 inh,PfM18AAP inh,AHR activator
Nc1c(C(=O)Nc2nccs2)sc2nc(-c3cccs3)cc(C(F)(F)F)c12,-1,-3,26,-7,4,65*
Cc1[nH]c2ccccc2c1-c1csc(NC(=O)CN2CCOCC2)n1,1,11,-3,-1,6,70*
Cc1ccc2[nH]c(-c3cccc(F)c3)cc(=O)c2c1,1,-3,-5,-2,-2,50*
Cc1ccnc(NC(=O)c2cccc(OC(F)F)c2)n1,4,4,2,3,-3,16
COc1ccc(/C=C/C(=O)Nc2nonc2NC(C)=O)cc1,4,4,3,5,-7,49*
O=c1cc(-c2ccccc2)[nH]c2ccc(F)cc12,0,-3,1,-1,4,58*
Clc1ccc(-c2csc(Nc3cccnc3)n2)cc1,0,1,0,-4,2,81*
COc1cc(SC#N)ccc1N=Cc1c(C)[nH]n(-c2cccc3ccccc23)c1=O,.,3,.,4,-11,13
COc1ccc(-c2cc(N)n(CCC#N)n2)c(OC)c1,-2,-2,0,4,-1,18
Nc1cccc2c(O)cccc12,2,-5,-8,-7,.,5
C=CCc1cccc(/C=N/NC(=O)c2ccccc2OC)c1O,2,-2,2,-2,30*,77*
Cc1ccc(NC(=O)N2CCc3ccccc3C2)c(C)c1,1,-1,-1,-9,-4,26
CC1=Nc2ccccc2N=C(NC(=O)/C=C/C(=O)O)C1c1ccccc1 (stereo unspecified),6,0,3,-1,9,8
CC(C)C(=O)Nc1cccc(NC(=S)NC(=O)c2cccs2)c1,2,-2,0,1,15,48*
COc1ccc(-c2csc(/C=C/c3ccc4c(c3)OCO4)n2)cc1OC,5,0,-13,0,1,54*
O=C(Nc1ccc2nc3ccccc3nc2c1)c1ccc(Br)cc1,6,0,-23,-1,3,-1
CC(=O)Nc1ccc(SC[C@H](CC(C)C)N2CCN(CCc3ccccc3)CCC2=O)cc1,-2,-3,-4,6,.,48*
Cc1nnc(-c2ccccc2)o1,4,-5,1,-2,-19,2
Nc1cc(Cl)nc(N/N=C/c2c(O)ccc3ccccc23)n1,4,-1,48*,2,16,55*
CCOCCCNCC(=O)NCC1CCCCC1,1,-3,2,2,1,0
C=CCc1cc(C)ccc1OCCOCCn1ccnc1,3,1,2,1,2,55*
CC(=O)Nc1ccc(S(=O)(=O)NC2=C(N3CCN(c4ccc(F)cc4)CC3)C(=O)c3ccccc3C2=O)cc1,-2,11,-1,-2,5,85*
O=C(COC(=O)CNC(=O)C1CCCCC1)Nc1ccc(Cl)cc1F,-1,34*,1,1,-4,1
NC(=O)/C(=C/c1ccco1)NC(=O)c1ccc(Br)o1,1,11,9,-2,29*,3
CCOC(=O)C1(C)CCCCCN1C(=O)c1ccc(N(C)C)cc1 (stereo unspecified),-2,.,1,.,.,.
SMILES,GAA850 FXN act,Fh CTSL1 inh,SENP1 FRET inh,HDAC3 inh,PfM18AAP inh,AHR activator
Cc1nc2ncccn2c1-c1csc(Nc2cccc(C(=O)O)c2)n1,0,-1,0,-5,29*,0
O=C1Nc2ccccc2O/C1=C\c1ccccc1Br,3,0,-3,-2,9,53*
O=C(c1ccco1)N1CCN(Cc2cc(=O)c(OCc3ccccc3Cl)co2)CC1,1,-1,1,-1,.,-1
COCCn1c(C)cc(/C=C2\NC(=S)N(C)C2=O)c1C,2,1,-81,3,11,57*
Cc1cc(C)c2c(N)c(-c3nc4ccccc4[nH]3)sc2n1,2,0,6,4,-2,55*
CC(Cc1ccccc1)NC(=S)CN1CCCC1=S (stereo unspecified),-1,-1,0,-5,-1,-1
CCC(=O)NNc1nc2c(C)cc(C)cc2s1,1,2,2,1,58*,62*
CCOC(=O)C1(C)CCCN(C(=O)Cc2ccc3ccccc3c2)C1 (stereo unspecified),0,.,2,.,.,.
COc1ccc(CCn2c(SCCN3CCCCC3)nc3ccccc3c2=O)cc1OC,4,-1,1,7,-11,-3
CCn1c(C)csc1=NC(=O)c1ccccc1,-1,1,0,-2,6,61*
O=C1C(=O)c2ccccc2C(O)=C1c1ccccc1F,0,1,2,2,-10,3
Cc1ccc(SCCOCCN2CCc3ccccc3C2)cc1,2,0,0,10,-1,1
O=C(COc1ccccc1/C=C1\SC(=O)NC1=O)Nc1ccc(F)cc1,1,-1,-2,1,2,98*
COc1cc(/C=N/Nc2ccc(F)cc2F)cc(OC)c1OC,0,1,1,5,-2,70*
O=C(NNC(=S)Nc1ccc(Cl)cc1)c1ccccc1OC(F)F,-1,1,1,2,7,104*
CC1=NN(c2ccccc2)C(=O)C1C=Nc1ccc(N(C)C)cc1 (stereo unspecified),-2,3,-40,12,31*,30
CN1CCN(C2=C(Cl)C(=O)N(c3ccc(Cl)c(Cl)c3)C2=O)CC1,-1,40*,4,6,6,5
CC(C)NC(=S)N=Nc1c(O)[nH]c2ccc([N+](=O)[O-])cc12,4,2,1,2,11,60*
Cc1cc(C)cc(NC(=O)COC(=O)CNC(=O)C2CCCCC2)c1,1,.,-2,0,.,0
COc1ccc(NC(=O)CN(C)C(=O)C(Sc2ccccc2)c2ccccc2)cc1 (stereo unspecified),-2,.,2,0,.,4
COc1cc(C(=O)NCCCC2CCCC2)ccc1OC1CCN(C(C)=O)CC1,1,.,1,.,-5,.
Cc1ccccc1OC1(C)CCN(Cc2ccc(-c3ccccn3)cc2)C1 (stereo unspecified),2,.,4,.,.,.
CC(=O)N1CCc2cc(S(=O)(=O)NCC(=O)NCc3ccc(Cl)cc3)ccc21,0,-8,-1,-6,-6,-1
